Here are results for two molecules from ChEMBL document CHEMBL1154183, “Structure-based optimization of potent and selective inhibitors of the tyrosine kinase erythropoietin producing human hepatocellular carcinoma receptor B4 (EphB4)” (J Med Chem, 2009).

The target of assay [1] is Casein kinase I isoform alpha (Homo sapiens) (UniProt P48729). Put plainly: Inhibition of CK1 assessed as remaining enzyme activity at 3 uM relative to DMSO. The method in brief: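 Dundee kinase panel, radiometric: [γ-33P]ATP (800 cpm/pmol) at 5, 20 or 50 μM, at or below each kinase's ATP Km; 10 mM magnesium acetate; robotic, room temperature, 30 min. Reactions started with MgATP, stopped with orthophosphoric acid, spotted onto P81 filters. Inhibitor tested at a single concentration; mean % activity of duplicates relative to DMSO control.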
Casein kinase I isoform alpha (Homo sapiens), sequence (P48729 whole entry, looked up, canonical isoform): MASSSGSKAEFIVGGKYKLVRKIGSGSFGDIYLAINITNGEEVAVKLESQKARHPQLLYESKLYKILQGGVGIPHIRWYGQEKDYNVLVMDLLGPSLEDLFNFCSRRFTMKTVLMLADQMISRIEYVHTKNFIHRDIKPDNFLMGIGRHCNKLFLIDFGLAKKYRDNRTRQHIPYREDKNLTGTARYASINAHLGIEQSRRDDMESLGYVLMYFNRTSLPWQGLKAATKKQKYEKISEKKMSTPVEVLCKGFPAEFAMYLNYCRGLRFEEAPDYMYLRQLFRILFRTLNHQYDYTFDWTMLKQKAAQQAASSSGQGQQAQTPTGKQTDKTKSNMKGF

For assay [2], the target named is Insulin receptor (Homo sapiens) (UniProt P06213). Put plainly: Inhibition of histidine-tagged IR assessed as remaining enzyme activity at 1 uM relative to DMSO.
Insulin receptor (Homo sapiens), sequence (P06213 28-758 limits assumed): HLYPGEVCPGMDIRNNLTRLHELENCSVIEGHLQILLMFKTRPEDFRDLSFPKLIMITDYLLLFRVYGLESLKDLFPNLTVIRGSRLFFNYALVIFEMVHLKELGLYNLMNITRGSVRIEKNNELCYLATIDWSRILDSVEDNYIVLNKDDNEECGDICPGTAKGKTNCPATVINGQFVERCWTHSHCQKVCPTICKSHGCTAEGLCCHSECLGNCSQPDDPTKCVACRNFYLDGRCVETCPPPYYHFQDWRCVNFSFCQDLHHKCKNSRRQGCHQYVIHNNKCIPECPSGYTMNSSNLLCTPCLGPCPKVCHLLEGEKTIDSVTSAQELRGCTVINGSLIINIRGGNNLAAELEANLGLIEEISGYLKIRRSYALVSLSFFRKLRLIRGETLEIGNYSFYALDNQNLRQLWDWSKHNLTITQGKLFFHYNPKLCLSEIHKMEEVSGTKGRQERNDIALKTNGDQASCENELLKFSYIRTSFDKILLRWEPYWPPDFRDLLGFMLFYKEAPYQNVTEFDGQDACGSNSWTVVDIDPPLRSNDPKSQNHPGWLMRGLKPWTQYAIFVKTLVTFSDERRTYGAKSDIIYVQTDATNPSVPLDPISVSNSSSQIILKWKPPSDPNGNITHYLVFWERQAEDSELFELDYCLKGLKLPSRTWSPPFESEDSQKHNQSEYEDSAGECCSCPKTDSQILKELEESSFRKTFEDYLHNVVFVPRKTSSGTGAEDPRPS
Insulin receptor (Homo sapiens), sequence (P06213 763-1382 limits assumed): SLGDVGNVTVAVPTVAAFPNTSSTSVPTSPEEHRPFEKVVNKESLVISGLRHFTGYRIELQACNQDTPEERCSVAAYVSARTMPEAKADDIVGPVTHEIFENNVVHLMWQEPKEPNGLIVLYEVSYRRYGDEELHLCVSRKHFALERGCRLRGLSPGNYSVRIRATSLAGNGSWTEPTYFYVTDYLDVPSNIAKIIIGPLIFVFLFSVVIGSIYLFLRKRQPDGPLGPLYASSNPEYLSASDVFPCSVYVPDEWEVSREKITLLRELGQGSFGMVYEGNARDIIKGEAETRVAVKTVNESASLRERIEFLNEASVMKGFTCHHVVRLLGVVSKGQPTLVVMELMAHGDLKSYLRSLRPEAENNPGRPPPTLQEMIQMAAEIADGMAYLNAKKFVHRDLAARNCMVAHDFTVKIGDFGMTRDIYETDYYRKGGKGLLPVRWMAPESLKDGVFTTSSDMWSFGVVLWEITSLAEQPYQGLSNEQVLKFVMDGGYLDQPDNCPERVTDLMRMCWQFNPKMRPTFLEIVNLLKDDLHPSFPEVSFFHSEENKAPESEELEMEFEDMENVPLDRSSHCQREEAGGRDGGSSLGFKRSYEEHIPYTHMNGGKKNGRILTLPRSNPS
Assay [3] concerns the target Ephrin type-B receptor 6 (Homo sapiens) (UniProt O15197). Put plainly: Binding affinity to EPHB6 assessed as percentage of kinase remaining bound to the bead at 1 uM by T7 phage display based binding assay. The method in brief:
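Competition binding assay run by a contract lab. Each kinase was expressed as a fusion to T7 phage, full-length for small kinases and catalytic domain for large ones. Phage were mixed with an immobilized known kinase inhibitor on streptavidin magnetic beads and with test compound at a single 1 μM. Kinase/phage still bound to the beads was quantified by qPCR and expressed as % of DMSO control.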

Assay [4] addresses Ribosomal protein S6 kinase beta-1 (Homo sapiens) (UniProt P23443). Put plainly: Inhibition of S6K1 assessed as remaining enzyme activity at 1 uM relative to DMSO.

Ephrin type-B receptor 6 (Homo sapiens), sequence (O15197 whole entry, the tested form may be a part): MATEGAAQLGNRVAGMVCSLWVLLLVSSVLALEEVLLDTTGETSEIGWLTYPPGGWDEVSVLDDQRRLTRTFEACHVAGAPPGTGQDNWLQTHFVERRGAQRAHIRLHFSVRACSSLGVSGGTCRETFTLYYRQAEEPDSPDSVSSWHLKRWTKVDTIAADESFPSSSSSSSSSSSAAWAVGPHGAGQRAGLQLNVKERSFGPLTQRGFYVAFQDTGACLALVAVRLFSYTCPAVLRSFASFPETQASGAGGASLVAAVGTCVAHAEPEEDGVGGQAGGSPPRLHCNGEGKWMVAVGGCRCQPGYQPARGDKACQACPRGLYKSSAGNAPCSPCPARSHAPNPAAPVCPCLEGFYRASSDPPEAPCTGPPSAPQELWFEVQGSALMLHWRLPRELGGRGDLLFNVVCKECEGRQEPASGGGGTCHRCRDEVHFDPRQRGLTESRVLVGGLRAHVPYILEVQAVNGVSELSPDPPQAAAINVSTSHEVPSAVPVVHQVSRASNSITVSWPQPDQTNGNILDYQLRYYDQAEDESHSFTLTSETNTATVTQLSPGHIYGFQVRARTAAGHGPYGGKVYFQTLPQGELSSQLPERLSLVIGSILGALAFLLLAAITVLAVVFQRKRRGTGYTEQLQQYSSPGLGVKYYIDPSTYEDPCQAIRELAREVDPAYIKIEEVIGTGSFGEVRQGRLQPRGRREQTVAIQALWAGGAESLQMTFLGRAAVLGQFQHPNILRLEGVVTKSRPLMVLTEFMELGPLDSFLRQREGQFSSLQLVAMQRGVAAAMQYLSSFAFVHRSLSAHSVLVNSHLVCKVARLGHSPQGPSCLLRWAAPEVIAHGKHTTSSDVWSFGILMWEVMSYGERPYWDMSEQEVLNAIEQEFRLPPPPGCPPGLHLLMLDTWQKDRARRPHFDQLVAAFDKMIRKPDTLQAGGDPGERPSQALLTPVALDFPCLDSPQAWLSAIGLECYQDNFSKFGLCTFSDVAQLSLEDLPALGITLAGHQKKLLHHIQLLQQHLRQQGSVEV
Ribosomal protein S6 kinase beta-1 (Homo sapiens), sequence (P23443 whole entry, looked up): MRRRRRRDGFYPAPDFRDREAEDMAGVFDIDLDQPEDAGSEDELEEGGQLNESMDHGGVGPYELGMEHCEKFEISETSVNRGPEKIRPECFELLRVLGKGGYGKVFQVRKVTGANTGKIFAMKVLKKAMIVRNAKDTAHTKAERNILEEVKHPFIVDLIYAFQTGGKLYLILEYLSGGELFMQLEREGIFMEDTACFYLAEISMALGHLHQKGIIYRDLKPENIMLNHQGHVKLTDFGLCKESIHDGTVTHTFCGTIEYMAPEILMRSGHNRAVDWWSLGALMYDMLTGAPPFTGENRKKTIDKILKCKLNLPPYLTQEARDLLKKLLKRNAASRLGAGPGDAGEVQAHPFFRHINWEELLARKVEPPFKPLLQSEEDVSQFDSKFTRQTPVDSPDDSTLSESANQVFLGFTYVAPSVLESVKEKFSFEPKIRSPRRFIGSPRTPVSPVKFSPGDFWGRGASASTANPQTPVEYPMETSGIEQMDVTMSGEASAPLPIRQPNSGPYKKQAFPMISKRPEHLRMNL

With `COc1ccccc1-n1c(-c2ccccc2C)cn2c3c(=O)[nH]c(=O)n(C)c3nc12`, in assay [1], the Activity came out at 108%.
As for `COc1ccccc1-n1c(-c2cc(O)ccc2C)cn2c3c(=O)[nH]c(=O)n(C)c3nc12`, the Activity was determined as 104% in assay [2], 32% in assay [3] and 77% in assay [4].
